16 compounds from ChEMBL document CHEMBL2169881, “Synthesis and biological activity of obatoclax derivatives as novel and potent SHP-1 agonists” (Eur J Med Chem, 2012) can be followed below.

What all share (format): functional, cell-based
Assay [1] can be described thus: Cytotoxicity against human PLC5 cells by MTT assay. The method in brief: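 MTT viability assay on PLC5 hepatocellular carcinoma cells maintained in DMEM with 10% FBS, penicillin, streptomycin and amphotericin B at 37 °C, 5% CO2. IC50 is the concentration giving 50% growth inhibition, interpolated from dose–response curves.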
Assay [2] addresses Tyrosine-protein phosphatase non-receptor type 6 (Homo sapiens) (UniProt P29350). Nature of the assay: Agonist activity at SHP1 in human PLC5 cells assessed as inhibition of STAT3 Y705 phosphorylation at 10 uM after 12 hrs by Western blot analysis. The method in brief: (§1)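 PLC5 cells (ATCC) grown in DMEM with 10% FBS, penicillin G, streptomycin and amphotericin B at 37 °C, 5% CO2. Cells treated at 10 μM for 12 h. Lysates immunoblotted for p-STAT3, STAT3, SHP-1, Mcl-1, survivin, cyclin D1, PARP, with actin as loading control.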
In general terms: Immunoblotting shows a protein as a band on a membrane.

Assay [3] has the same target. Kind of assay: Agonist activity at SHP1 in human PLC5 cells assessed as decrease in pSTAT3-mediated Mcl1 level at 10 uM after 12 hrs by Western blot analysis. In outline: as §1
For assay [4] the target is unchanged. Kind of assay: Agonist activity at SHP1 in human PLC5 cells assessed as decrease in pSTAT3-mediated cyclinD1 level at 10 uM after 12 hrs by Western blot analysis. In outline:
as §1

Assay [5] has the same target. Nature of the assay: Agonist activity at SHP1 in human PLC5 cells assessed as decrease in pSTAT3-mediated survivin level at 10 uM after 12 hrs by Western blot analysis. In outline: as §1
Assay [6] shares this target. Kind of assay: Agonist activity at SHP1 in human PLC5 cells assessed as inhibition of IL6-induced STAT3 phosphorylation at 10 uM incubated for 24 hrs prior to IL6-induction measured after 30 mins by sandwich ELISA. The method in brief:
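PLC5 cells, cultured in DMEM/10% FBS with antibiotics at 37 °C, 5% CO2, were pretreated with compound at 10 μM for 24 h. IL-6 (10 ng/mL) stimulation followed for 30 min before STAT3 activity was read.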
(In general: ELISA stands for enzyme-linked immunosorbent assay.)

The target is the same in assay [7]. Kind of assay: Agonist activity at SHP1 in human PLC5 cells assessed as increase in SHP1 level at 10 uM after 12 hrs by Western blot analysis. In outline:
as §1

Assay [8] has the same target. Kind of assay: Agonist activity at SHP1 in human PLC5 cells at 10 uM after 6 hrs by immunoprecipitation method.

Active and inactive are the calls of the source. The calls are words filed in the database; no cut-off is given here. Some results are limits rather than exact numbers.

Tyrosine-protein phosphatase non-receptor type 6 (Homo sapiens), sequence (P29350 whole entry): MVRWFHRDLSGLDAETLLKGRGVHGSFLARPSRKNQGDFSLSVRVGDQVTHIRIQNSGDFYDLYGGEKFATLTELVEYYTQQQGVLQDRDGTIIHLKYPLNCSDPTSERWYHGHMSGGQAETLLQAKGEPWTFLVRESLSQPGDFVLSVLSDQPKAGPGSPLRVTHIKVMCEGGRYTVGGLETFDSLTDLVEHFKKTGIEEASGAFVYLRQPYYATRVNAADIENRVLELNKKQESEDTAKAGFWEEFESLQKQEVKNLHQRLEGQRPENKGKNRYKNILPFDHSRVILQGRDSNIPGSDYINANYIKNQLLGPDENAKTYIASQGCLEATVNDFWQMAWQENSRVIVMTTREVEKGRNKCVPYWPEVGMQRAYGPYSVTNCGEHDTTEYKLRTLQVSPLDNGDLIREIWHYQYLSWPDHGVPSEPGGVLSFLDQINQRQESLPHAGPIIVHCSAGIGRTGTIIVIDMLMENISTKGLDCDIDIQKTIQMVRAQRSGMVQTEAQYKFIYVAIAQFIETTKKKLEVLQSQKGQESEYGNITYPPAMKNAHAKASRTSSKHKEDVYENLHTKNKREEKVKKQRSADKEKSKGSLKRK

Usually IC50 stands for the concentration needed to halve the response being measured. The compound `COC1=CC(c2cccs2)=N/C1=C\c1ccc[nH]1` had an IC50 in assay [1] above 40 µM.

The compound `COC1=CC(c2cccs2)=N/C1=C\c1cccs1` yielded an IC50 in assay [1] of 25.9 µM.

`COc1cc(-c2cc3ccccc3[nH]2)[nH]c1/C=C1/SC(=O)NC1=O`: the IC50 in assay [1] was found to be 27.5 µM.

Regarding `COC1=CC(c2cccs2)=N/C1=C\c1[nH]c(C)cc1C`, the half-maximal inhibitory concentration (IC50) in assay [1] is above 40 µM.

Turning to `COC1=CC(c2cc3cc(Br)ccc3[nH]2)=N/C1=C\c1ccc[nH]1`, the inhibition entry in assay [2] and in assay [6] was “Active” in each case. Moreover, the result in assay [3], in assay [4], in assay [5], in assay [7] and in assay [8] was Active. The half-maximal inhibitory concentration (IC50) in assay [1] was 6.3 µM.

In assay [1], `COc1cc(-c2cc3ccccc3n2C(=O)OC(C)(C)C)[nH]c1/C=C1\C(=O)Nc2ccccc21` showed an IC50 above 40 µM.

Regarding `COC1=CC(c2cc3ccccc3[nH]2)=N/C1=C\c1cccs1`, the half-inhibitory concentration (IC50) in assay [1] is above 40 µM.

In assay [1], `COc1cc(-c2cc3ccccc3[nH]2)[nH]c1C1SCCCS1` displayed an IC50 above 40 µM.

Take `COc1cc(-c2cc3ccccc3[nH]2)[nH]c1/C=C1\C(=O)Nc2ccccc21`: half-maximal inhibition in assay [1] (IC50) required 35.4 µM.

Regarding `COC1=CC(c2cc3ccccc3n2C(=O)OC(C)(C)C)=N/C1=C\c1[nH]c(C)cc1C`, in assay [1], the IC50 was 28.4 µM.

`COC1=CC(c2cc3ccccc3[nH]2)=N/C1=C\c1[nH]c(C)cc1C` [OBATOCLAX] came in with an IC50 in assay [1] of 12.1 µM.

Regarding `COC1=CC(c2cc3ccccc3[nH]2)=N/C1=C\c1ccc(-c2cc3ccccc3[nH]2)[nH]1`, the inhibition entry in assay [2] and in assay [6] was “Active” throughout. Moreover, the outcome in assay [3], in assay [4], in assay [5], in assay [7] and in assay [8] was Active. Further, half-maximal inhibition in assay [1] (IC50) was put at 15.9 µM.

For `COC1=CC(c2cc3ccccc3n2C(=O)OC(C)(C)C)=N/C1=C\c1ccc[nH]1`, the half-inhibitory concentration (IC50) in assay [1] was above 40 µM.

`COc1cc(-c2cc3ccccc3n2C(=O)OC(C)(C)C)[nH]c1/C=C1/SC(=O)NC1=O`: in assay [1], the IC50 is above 40 µM.

As for `COC1=CC(c2cc3ccccc3[nH]2)=N/C1=C\c1ccc[nH]1`, the inhibition result in assay [2] and in assay [6] was “Active” each time. In addition, the outcome in assay [3], in assay [4], in assay [5], in assay [7] and in assay [8] was Active. The same compound returned an IC50 in assay [1] of 13.2 µM.

Turning to `COC1=CC(c2ccco2)=N/C1=C\c1ccc[nH]1`, in assay [2], the inhibition result was “inactive”. Also, the result in assay [3], in assay [4], in assay [5] and in assay [7] was inactive. The compound further yielded an IC50 in assay [1] above 40 µM.
